Reference: ChEMBL document CHEMBL5647683 (Oncogene, 2008)

How the values were obtained:
A-431 [1] = assay: Antitumor activity against human A-431 cells xenografted athymic NMRI-nu/nu female mouse as reduction in tumor volume at 75 mg/kg, po administered daily for 25 days relative to control; type: functional; details: time 25 day
Method in brief: (§1)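 Female athymic NMRI-nu/nu mice (5–6 weeks, 21–31 g) given 1–5×10⁶ cells into the right flank; MDA-MB-453 tumors started from fresh 2×2×2 mm fragments. At 40–130 mm³, tumors were randomized to weight-based daily oral gavage (10 ml/kg; 1.8% HP-β-CD, 5% acetic acid (10%), 0.5% Natrosol) or vehicle. Caliper measurement 3×/week, volume π/6×L×W². Expressed as cumulative treated/control volume ratio; one-way ANOVA with Dunnett's test.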

[2] = Inhibition of human EGFR L858R-T790M double mutant expressed in mouse BaF3 cells assessed as reduction in cell survival incubated for 48 hrs by WST assay
[3] = Inhibition of human EGFR L747_P753del7insS-T790M mutant expressed in mouse BaF3 cells assessed as reduction in cell survival incubated for 48 hrs by WST assay
[4] = Inhibition of human EGFR S752_I759del8 mutant expressed in mouse BaF3 cells assessed as reduction in cell survival incubated for 48 hrs by WST assay
[5] = Inhibition of human EGFR variant III deletion expressed in mouse BaF3 cells assessed as reduction in cell survival incubated for 48 hrs by WST assay
[6] = Inhibition of human EGFR S752_I759del8-T790M mutant expressed in mouse BaF3 cells assessed as reduction in cell survival incubated for 48 hrs by WST assay
A-431 [7] = assay: Antitumor activity against human A-431 cells xenografted athymic NMRI-nu/nu female mouse as reduction in tumor volume at 2x100 mg/kg, po administered daily for 25 days relative to control; type: functional; details: dose 100 mg/kg, time 25 day; method in brief: as §1

**Q.** With `COc1cc2ncnc(Nc3ccc(F)c(Cl)c3)c2cc1OCCCN1CCOCC1` [GEFITINIB] as the compound, how does the T/C (A-431 [1]) read?
**A.** 46%

**Q.** Which IC50 [2] does the source give for `C#Cc1cccc(Nc2ncnc3cc(OCCOC)c(OCCOC)cc23)c1` [ERLOTINIB] here?
**A.** >10 µM

**Q.** What about the IC50 [3] of the same compound?
**A.** >10 µM

**Q.** What about the IC50 [4] of the same compound?
**A.** 0.033 µM

**Q.** And the IC50 [5]?
**A.** 0.144 µM

**Q.** What about the IC50 [6] of the same compound?
**A.** >10 µM

**Q.** Which T/C (A-431 [7]) does the source give for `CS(=O)(=O)CCNCc1ccc(-c2ccc3ncnc(Nc4ccc(OCc5cccc(F)c5)c(Cl)c4)c3c2)o1` [LAPATINIB] here?
**A.** 32%
